# Assay outcomes from PubChem.
# STEP inh: inhibitors of human striatal-enriched phosphatase STEP; actives 0.25% (n = 360,000); P54829; recombinant STEP, OMFP fluorogenic substrate, fluorescence; inhibition, % at 20 µM;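 active = inhibition at 20 µM, scaled per plate between control wells, above about 37%, limit read from the data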;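 note: 0% = DMSO with enzyme and substrate and 100% = substrate only without enzyme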
# Target sequence (P54829 whole entry, looked up): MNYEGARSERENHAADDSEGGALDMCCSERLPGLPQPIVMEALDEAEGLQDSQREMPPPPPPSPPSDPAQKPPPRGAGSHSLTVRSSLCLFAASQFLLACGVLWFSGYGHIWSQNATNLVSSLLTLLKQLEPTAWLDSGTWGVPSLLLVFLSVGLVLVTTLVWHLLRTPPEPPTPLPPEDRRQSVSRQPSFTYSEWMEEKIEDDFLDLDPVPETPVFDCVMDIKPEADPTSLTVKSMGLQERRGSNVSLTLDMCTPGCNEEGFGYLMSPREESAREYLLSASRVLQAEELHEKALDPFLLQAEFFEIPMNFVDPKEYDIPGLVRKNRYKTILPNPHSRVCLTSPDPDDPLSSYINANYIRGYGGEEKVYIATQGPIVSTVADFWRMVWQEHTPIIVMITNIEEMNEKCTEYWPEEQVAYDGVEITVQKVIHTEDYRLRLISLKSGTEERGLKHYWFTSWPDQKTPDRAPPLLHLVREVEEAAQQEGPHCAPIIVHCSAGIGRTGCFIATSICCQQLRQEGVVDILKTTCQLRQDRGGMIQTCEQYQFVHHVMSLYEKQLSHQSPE
#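 Assay system: isolated STEP enzyme / Timing: 20 min at room temperature, dark / Doses: 20 µM, 1% DMSO / Technique: fluorescence intensity, excitation 480 nm, emission 540 nm / Reagent: fluorogenic phosphatase substrate OMFP at 25 µM final / Measure: percent inhibition scaled to no-enzyme and uninhibited-enzyme controls, plate-pattern corrected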
# GRK2 aptamer HTS: human GRK2 inhibition via aptamer displacement | P25098 | bead flow cytometry, FAM-aptamer displacement from GRK2 | inhibition of aptamer binding, % at 10 µM | actives 0.59% (n = 330,000);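 active = inhibition of aptamer binding above 40%, roughly 3 SD of noise, on plates passing a quality check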;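 note: median bead fluorescence of bound FAM aptamer so fluorescent compounds give negative values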
# Scp1 inh: inhibitors of human Scp-1 phosphatase; Q9GZU7; Recombinant Scp1, phosphopeptide, malachite green phosphate absorbance; inhibition, % at 20 µM; actives 0.88% (n = 340,000);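 active = inhibition above about 50% at 20 µM, limit read from the data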;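 note: plate controls were DMSO wells with enzyme for no effect and wells lacking enzyme for full effect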
#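 Incubation: 45 min enzyme reaction at room temperature / System: truncated SCP-1 phosphatase (76-261aa) / Reagent: Phospho 17-mer peptide substrate / Buffer or medium: Acidic Tris acetate buffer with magnesium and detergent / Signal: absorbance at 630 nm / Doses: one concentration, 20 µM, with 1.0% DMSO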
# SUMO1-SIM PPI: SUMO1-SIM interaction modulation; inhibition, % at 20 µM; SUMO1 binding to a labelled peptide, TR-FRET, 1 h; AID 602429; actives 0.33% (n = 360,000); in the data active = inhibition above about 37%
# Target sequence (P63165 whole entry, looked up): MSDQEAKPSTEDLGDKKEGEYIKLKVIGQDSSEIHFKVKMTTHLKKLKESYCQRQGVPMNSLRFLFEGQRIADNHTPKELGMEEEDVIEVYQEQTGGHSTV
# LMPTP inh: blocks human LMPTP phosphatase; P24666; recombinant LMPTP-A, OMFP fluorogenic substrate, fluorescence intensity; inhibition, % at 20 µM; actives 0.22% (n = 360,000); AID 651560;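 active = compounds that cut the enzyme signal by at least half of the control window in the single-dose screen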;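 note: plate controls were DMSO wells with enzyme plus substrate for no effect and substrate without enzyme for full effect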
#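 Test system: LMPTP-A phosphatase enzyme; input: 0.625 nM LMPTP-A final; reagent: OMFP substrate, 400 µM final; compound dosing: 20 µM single dose, 3% DMSO; incubation: 50 min dark incubation at room temperature; measured by: endpoint fluorescence intensity from OMFP dephosphorylation; measure: % inhibition relative to no-enzyme and uninhibited control wells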
# DNMT1 block: blocks human DNA methyltransferase DNMT1. P26358. DNMT1 molecular beacon, Hinp1I cleavage, fluorescence. inhibition (reported as % activation of signal), % at 10 µM. actives 0.83% (n = 360,000); in the data active = inhibition above about 50%
# Beacon interf DR: beacon fluorescence artifact, dose response counter-screen; AID 602382; IC50, µM; molecular beacon fluorescence, spectral interference counter-screen; shares compounds with DNMT1 block; 200 tested, under 10 active; call rule not given here
# DNMT1 confirm: DNMT1 inhibition confirmation, single concentration | DNMT1 molecular beacon HinP1I cleavage, fluorescence | inhibition, % at 10 µM | shares compounds with DNMT1 block | actives 8% (n = 2,300);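 active = average inhibition of at least 30% in the single-concentration confirmation test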
# DNMT1 interf: beacon fluorescence artifact counter-screen | shares compounds with DNMT1 block | DNMT1 molecular beacon spectral interference counterscreen, fluorescence 485/520 | activation (fluorescence interference), % at 10 µM | actives 1% (n = 2,300) | AID 602387;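 active = activation of at least 30% at 10 µM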;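 note: DNMT1 catalytic domain with a HinP1I cleavage step and a FAM/dabcyl DNA beacon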
# The depositor's hits bear a star; x = no result shown. Rows were chosen to be rich in hits. Some 2.1% of all compounds tested hit in one or more screens of this group.
SMILES,STEP inh,GRK2 aptamer HTS,Scp1 inh,SUMO1-SIM PPI,LMPTP inh,DNMT1 block,DNMT1 confirm,DNMT1 interf,others
C=CCn1c(SCc2nc3sc4c(c3c(=O)[nH]2)CCCC4)nc2ccccc2c1=O,-2,3,-10,0,0,55*,0,-9,
CCn1c2ccccc2c2cc(CN3CCN(S(=O)(=O)CC)CC3)ccc21,x,5,x,x,x,x,x,x,
Cc1ccc(OCCNC(=O)CCNS(=O)(=O)c2ccc3ccccc3c2)cc1,1,2,7,-2,1,-2,x,x,
O=C(NN=Cc1ccc([N+](=O)[O-])cc1)c1ccncc1,-2,x,-5,-33,-1,1,x,x,
O=C(c1ccccc1)c1ccc2nc(-c3ccco3)c(-c3ccco3)nc2c1,9,17,66*,52*,75*,101*,1,2,
O=C(NCC1CCCN(Cc2cccc(C(F)(F)F)c2)C1)c1ccc(F)cc1 (stereo not drawn),-2,2,0,-3,-1,132*,2,0,
CSc1ccccc1NC(=O)c1cc(-c2cccnc2)nc2ccc(Br)cc12,7,0,4,10,4,56*,0,-5,
CC(=O)c1ccc(NC(=S)N2CCN(CCN3C(=O)c4cccc5cccc(c45)C3=O)CC2)cc1,4,0,0,-2,2,55*,1,-3,
CC(C)C(NC(=O)c1ccco1)C(=O)NC1CCCCCC1 (stereo not drawn),-2,0,3,2,0,2,x,x,
O=C(N/N=C/c1ccco1)c1cccc(S(=O)(=O)Nc2ccccc2Cl)c1,2,18,35,26,5,56*,2,2,
O=C1CC(=O)N(Cc2ccco2)C(=O)N1,95*,89*,66*,25,51*,109*,105*,-5,Beacon interf DR=>99
COc1ccc(NC(=O)Nc2ccc3c(c2)C(=O)N([C@H](C)CO)C[C@H](C)[C@@H](CN(C)C(=O)Nc2ccc(C(F)(F)F)cc2)O3)cc1,0,3,-2,17,2,-11,x,x,
COCCN(CC(=O)Nc1cccc(S(=O)(=O)N2CCCC2)c1)Cc1nc2ccccc2c(=O)[nH]1,-1,x,0,3,-1,1,x,x,
CCc1nn(CC(=O)NC2CCN(Cc3ccccc3)CC2)c(=O)c2cc3cc(F)ccc3n12,-2,0,-5,-15,0,30,x,x,
COc1ccc(NC(=O)CSc2nnc(-c3cccc(O)c3)o2)cc1,-2,0,-1,-3,0,-1,x,x,
CC(=O)Nc1cccc(NC(=O)C2CCCO2)c1 (stereo not drawn),-3,x,x,2,-1,2,x,x,
Cn1cccc1CC(=O)N/N=C/c1cccc([N+](=O)[O-])c1,-2,0,1,-6,0,94*,3,6,
Cc1[nH]n(-c2ncc(-c3ccc(Cl)cc3)s2)c(=O)c1C(c1ccc(Cl)cc1)C(C#N)C#N (stereo not drawn),1,4,8,16,6,83*,8,0,
O=C(N=C1SC2CS(=O)(=O)CC2N1c1cccc(Cl)c1Cl)C1CCCO1 (stereo not drawn),0,0,-3,2,0,1,x,x,
CC(C)CN(C(=O)COC(=O)c1cc2c(s1)CCC2)C1CCS(=O)(=O)C1 (stereo not drawn),8,23,89*,-2,12,96*,2,0,
COc1ccc(NC(=O)NC2(C(=O)N3CCOCC3)CCCCC2)cc1,-1,0,-9,5,0,54*,1,-3,
Cc1cccc(NC(=O)NCc2ccc3c(c2)cc(C)n3C)c1,-2,31,-6,-45,5,57*,0,1,
CN(C)S(=O)(=O)c1cc([N+](=O)[O-])ccc1N1CCCCCC1,2,0,-3,-24,2,-5,x,x,
COc1ccc(NC(=O)CN(C)C(=O)c2cccc(-n3cccc3)c2)cc1,6,26,x,19,6,83*,8,0,
CN1CCN(C(=O)c2ccc(S(=O)(=O)N(C)c3ccccc3)cc2)CC1,1,x,x,-2,0,2,x,x,
SMILES,STEP inh,GRK2 aptamer HTS,Scp1 inh,SUMO1-SIM PPI,LMPTP inh,DNMT1 block,DNMT1 confirm,DNMT1 interf,others
CC1=C/C(=C\c2ccc(Br)o2)C(=O)O1,24,96*,82*,6,11,106*,46*,-2,Beacon interf DR=>99
O=[N+]([O-])c1ccc(NN=Cc2cccc([N+](=O)[O-])c2)cc1,13,x,-8,-14,36,72*,4,-1,
CSc1nc(NCCOCCO)c2sc3nc(-c4ccco4)c4c(c3c2n1)CCC4,2,2,0,23,2,87*,20,19,
CCc1ccc(NC(=O)Cn2c(=O)c3cccn3c3ccccc32)cc1,3,0,-7,-1,1,55*,5,1,
O=C(Nc1cccc(Cl)c1)c1nc[nH]c1C(=O)NCCCCNC(=O)c1[nH]cnc1C(=O)Nc1cccc(Cl)c1,0,0,-8,-6,-1,53*,5,2,
O=C(Nc1ccc(N2CCN(C(=O)c3ccco3)CC2)cc1)c1ccc([N+](=O)[O-])cc1Cl,-2,0,-5,-31,2,-2,x,x,
O=C1C2C3C=CC(C3)C2C(=O)N1Nc1ccc([N+](=O)[O-])cc1[N+](=O)[O-] (stereo not drawn),0,4,-2,-33,-3,-5,x,x,
COc1ccccc1OCCSc1nc2ccccc2n1CC(=O)O,0,x,x,35,-3,80*,5,4,
Cn1cnc(C(=O)N2CCN(C(=O)OC(C)(C)C)CC2)c1C(=O)N1CCN(C(=O)OC(C)(C)C)CC1,-3,0,46,0,-1,4,x,x,
CN(C)C(CNC(=O)c1cc(S(=O)(=O)N2CCOCC2)ccc1Cl)c1cccs1 (stereo not drawn),0,x,-17,1,-2,-2,x,x,
CC(C)CC(=O)N1CCN(S(=O)(=O)c2ccc3ccccc3c2)CC1,0,1,-7,-7,-1,-9,x,x,
COC(=O)C1CC2=C(CCCC2=O)N(Cc2ccccc2)C1=O (stereo not drawn),-2,x,-17,4,0,3,x,x,
